# From PubChem BioAssay
# IDE cell activ = human IDE activators in live cells, primary screen, fluorescence polarization, HEK cells, FAbeta-B substrate. activation, % at 5.96 µM. FAbeta-B cleavage; 0% vehicle, 100% cell-free pure enzyme wells. AID 493087, 2011. Insulin-degrading enzyme (Homo sapiens), P14735. 0.073% of 340,000 active;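 active = activation above the mean of all tested compounds plus 3 SD, set per screening campaign, cut at about 17% in these data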
# Target sequence (P14735 whole entry, looked up): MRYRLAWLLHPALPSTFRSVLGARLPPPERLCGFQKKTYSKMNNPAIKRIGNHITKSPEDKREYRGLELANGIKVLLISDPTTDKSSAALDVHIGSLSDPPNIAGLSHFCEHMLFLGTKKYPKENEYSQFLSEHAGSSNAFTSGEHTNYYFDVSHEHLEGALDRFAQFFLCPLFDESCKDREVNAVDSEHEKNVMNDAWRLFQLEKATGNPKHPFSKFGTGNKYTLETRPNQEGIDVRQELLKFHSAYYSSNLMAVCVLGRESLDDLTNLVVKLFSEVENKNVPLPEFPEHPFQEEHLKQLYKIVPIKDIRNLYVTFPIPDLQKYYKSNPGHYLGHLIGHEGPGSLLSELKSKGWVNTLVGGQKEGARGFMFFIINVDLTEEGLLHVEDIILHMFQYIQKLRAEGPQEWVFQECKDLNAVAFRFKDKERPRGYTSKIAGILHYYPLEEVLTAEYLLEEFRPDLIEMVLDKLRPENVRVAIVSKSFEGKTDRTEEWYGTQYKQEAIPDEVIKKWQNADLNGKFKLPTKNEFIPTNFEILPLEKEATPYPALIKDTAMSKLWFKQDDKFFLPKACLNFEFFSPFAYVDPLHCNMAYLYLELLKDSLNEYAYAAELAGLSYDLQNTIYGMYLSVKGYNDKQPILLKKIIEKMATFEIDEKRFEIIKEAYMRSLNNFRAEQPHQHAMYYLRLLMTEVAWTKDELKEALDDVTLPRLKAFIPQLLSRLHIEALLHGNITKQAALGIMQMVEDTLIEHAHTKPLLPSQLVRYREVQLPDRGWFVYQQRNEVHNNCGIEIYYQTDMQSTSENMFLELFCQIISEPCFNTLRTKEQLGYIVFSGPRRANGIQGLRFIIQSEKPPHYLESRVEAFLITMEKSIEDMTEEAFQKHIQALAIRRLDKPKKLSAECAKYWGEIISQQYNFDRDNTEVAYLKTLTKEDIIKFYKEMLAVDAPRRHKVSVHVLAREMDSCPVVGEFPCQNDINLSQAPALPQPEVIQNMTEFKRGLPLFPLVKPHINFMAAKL
# proCasp7 act = procaspase-7 activators, primary screen, counter-screen for procaspase-3 activator project, biochemical, absorbance, HTS, human; Caspase-7 (Homo sapiens), P55210; recombinant procaspase-7, Ac-DEVD-pNA absorbance 405 nm; D23A/D198A/D206A triple mutant, cannot self-cleave; scale: DMSO 0, 5 µM enzyme 100; activation, % at 8.5 µM; 0.093% of 330,000 active;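 active = percent activation above the screen-wide mean plus 3 SD, cut at about 25% in these data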
#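 Assay system: Uncleavable procaspase-7 mutant enzyme / Input: 2 µM procaspase-7 mutant as dispensed / Dosing: single nominal 8.5 µM compound dose, 0.8% DMSO final / Timing: 1 h enzyme–compound preincubation and 2 h substrate reaction, both 25 °C / Detection: p-Nitroaniline absorbance at 405 nm, read at 0 and 120 min / Replication: singlicate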
# IDE cell inh = human IDE inhibitors in live cells, primary screen, fluorescence polarization, HEK cells, FAbetaB substrate; FAbetaB cleavage; inhibition, % at 5.59 µM; 0.41% of 320,000 active;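 active = percent inhibition above the average of all tested compounds plus 3 SD, set per screening campaign, cut at about 16% in these data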;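 note: IDE supplied by intact live HEK cells; FP after avidin binding of uncleaved biotin substrate so inhibition keeps polarization high; 0% = DMSO wells and 100% = 60 µM reference IDE inhibitor Ii1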
# proCasp3 act = activators of human procaspase-3 D3A mutant, primary screen, biochemical, absorbance, PC-3 D3A mutant, single concentration. AID 463141, 2010. 0.11% of 330,000 active. recombinant procaspase-3 D3A, Ac-DEVD-pNA absorbance 405 nm. activation, % at 8.5 µM;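 active = activation above the mean of all tested compounds plus 3 SD, cut at about 21% in these data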;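 note: 0% = DMSO alone and 100% = DMSO wells spiked with extra 5 µM PC-3 D3A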
#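 Assay system: Autoprocessing-dead procaspase-3 D3A mutant enzyme; also added: Ac-DEVD-pNA; doses: one concentration, 8.5 µM nominal, 0.8% DMSO; times: 1 h compound preincubation, 2 h substrate hydrolysis at 25 °C; technique: 405 nm absorbance of p-nitroaniline, reads at 0 and 120 min; measure: % activation between DMSO and enzyme-spiked controls; repeats: single replicate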
# TPT1 inhibitor = Candida albicans TPT1 enzyme inhibitors, primary screen, biochemical, fluorescence polarization; inhibition, % at 5 µM; 0.81% of 300,000 active; tRNA 2'-phosphotransferase TPT1 (Candida albicans SC5314); recombinant caTPT1, FP RNA substrate dephosphorylation;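 active = inhibition above the mean of all tested compounds plus 3 SD, set per screening campaign, cut at about 24% in these data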;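 note: plate controls were DMSO alone for no effect and ferristatin control at 100 nM for full effect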
# proCasp7 act trip = procaspase-7 activators, counter-screen for procaspase-3 activator project, biochemical, absorbance, triplicate, human; activation, % at 8.5 µM; 210 tested, under 10 active; shares compounds with proCasp3 act; recombinant procaspase-7, Ac-DEVD-pNA absorbance; asp23/198/206-to-Ala mutant, cannot self-cleave;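 active = mean activation above a set limit taken from an earlier procaspase-7 screen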;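 note: 0% = DMSO wells and 100% = DMSO plus 5 µM procaspase-7 enzyme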
# procasp3 conf = activators of human procaspase-3 D3A mutant, confirmation, biochemical, absorbance, PC-3 D3A mutant, triplicate | 10% of 210 active | AID 488954, 2010 | shares compounds with proCasp3 act | recombinant PC-3 D3A, Ac-DEVD-pNA absorbance 405 nm; 100% is higher-enzyme control | activation, % at 8.5 µM;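 active = mean activation above a set limit carried over from the earlier primary screen, cut at about 22% in these data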
# PC3 dual counter = procaspase-3 activators, counter-screen for dual procaspase-3/7 activator project, biochemical, absorbance, PC-3 D3A mutant, human; shares compounds with proCasp7 act; recombinant PC-3 D3A, Ac-DEVD-pNA absorbance 405 nm; aspartates 9, 28, 175 changed to alanine; 100% = enzyme control; activation, % at 8.5 µM; 290 tested, under 10 active; AID 493114, 2011;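 active = mean percent activation across triplicates above a set limit taken from the earlier primary procaspase-3 screen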;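 note: 0% = DMSO wells and 100% = DMSO wells with 5 µM added PC-3 D3A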
# Procasp7 act = activation of procaspase-7 enzyme – biochemical, absorbance, human, dual procaspase-3/-7 activator project, confirmation | shares compounds with proCasp7 act | recombinant procaspase-7, Ac-DEVD-pNA absorbance 405 nm; D23A/D198A/D206A mutant that cannot self-cleave | activation, % at 8.5 µM | 290 tested, under 10 active;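 active = mean activation above a set limit carried over from the earlier primary screen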;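 note: 0% = DMSO only and 100% = DMSO with added 5 µM PC-7 enzyme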
# * = called active by the depositor; x = no result given. The list is not random: actives were taken first. Their share in the collection is about 1.2%.
SMILES,IDE cell activ,proCasp7 act,IDE cell inh,proCasp3 act,TPT1 inhibitor,proCasp7 act trip,procasp3 conf,others
CCCCCN1CC(=O)N2Cc3[nH]c4ccccc4c3C[C@H]2C1=O,-2,4,-1,4,-4,x,x,
Cc1cc(C)c(C#N)c(SCC(=O)Nc2ccccc2C)n1,6,-3,6,-3,2,x,x,
O=C(N/N=C/c1ccc(-c2ccccc2Cl)o1)c1ccccc1,1,-24,1,25*,0,-7,-5,
O=C(Cc1ccc(F)cc1)N[C@@H]1c2ccccc2CC[C@@H]1OCc1ccccc1,5,-2,x,4,x,x,x,
Nc1c(C(=O)NCc2ccco2)c2nc3ccccc3nc2n1CCc1ccc(F)cc1,0,-9,3,-2,20,x,x,
O=C(C=Cc1ccccc1)c1cc(Br)ccc1O,1,x,x,x,x,x,x,
Cc1cc(NC(=O)NC(C)(C(F)(F)F)C(F)(F)F)no1,2,-5,0,-13,2,x,x,
CCN1/C(=C/C=C/C=C/c2sc3ccccc3[n+]2CC)Sc2ccccc21,x,-24,5,-17,5,x,x,
CC(C)OC(=O)CSc1ncnc2c1cnn2Cc1ccccc1,-4,1,-8,129*,-6,2,1,
COc1ccc2c(c1OC)C(=O)OC2CC(=O)c1ccc(N(C)C)cc1 (stereo not drawn),-3,41*,4,44*,-2,x,x,PC3 dual counter=41*;Procasp7 act=30*
Cc1ccc(S(=O)(=O)c2cc3ccccc3nc2N)cc1,-1,2,4,24*,4,7,-1,
COc1ccc(NC(=O)c2cc(S(=O)(=O)N3CCCCC3)c[nH]2)cc1Cl,-3,2,2,2,-2,x,x,
COC(=O)C1=CN(CC2CCCO2)C=C(C(=O)OC)C1c1ccccc1C(F)(F)F (stereo not drawn),7,15,0,23*,-7,-20,-11,
Cc1cc2c3nonc3ccc2n1-c1ccccc1,-4,20,7,25*,-5,-22,-13,
COCCn1c(N)c(C(=O)NCc2cccs2)c2nc3ccccc3nc21,-1,-1,9,64*,7,-21,-16,
CC(C)CCOc1ccc(C2=NNC(=O)CC2)cc1,-5,-5,4,3,-5,x,x,
Cc1ccccc1-n1c(SCC(N)=O)nc2sc(-c3ccccc3)cc2c1=O,-1,0,0,-2,-3,x,x,
Cc1cc2oc3ccc(NCCCN4CCOCC4)cc3c(=O)c2cc1C,-5,-1,1,1,-2,x,x,
CCCCCCCCN1[C@@H](CC(=O)O)c2ccc(C(F)(F)F)cc2S1(=O)=O,3,-1,0,40*,-1,1,3,
Cc1cccc(N2CCN(C(=O)c3c(C)nn(Cc4ccccc4Cl)c3C)CC2)c1C,-9,7,9,55*,2,0,3,
Cc1cccc(N=C2NC(=O)/C(=C\c3cccs3)S2)c1,-3,6,-1,-2,4,x,x,
CN(C)c1ccc(-c2nn3c(-c4ccccc4Cl)nnc3s2)cc1,6,34*,4,-3,-2,x,x,PC3 dual counter=-29;Procasp7 act=-35
CN(C)c1nc(N)ncc1-c1ccc(Oc2ccccc2)cc1,1,-3,1,-1,-1,x,x,
C#CCOCCOCCOCCNc1nc(N2CCN(C(=O)[C@H](CO)n3cc([C@@H](N)C(C)C)nn3)CC2)nc(N2CCN(C(=O)[C@H](CO)n3cc([C@@H](N)C(C)C)nn3)CC2)n1,0,x,x,x,x,x,x,
Cc1c(C(=O)N2CCCCC2)c(S(=O)(=O)NCCc2ccc(Cl)cc2)c(C)n1C,6,4,-4,-2,0,x,x,
SMILES,IDE cell activ,proCasp7 act,IDE cell inh,proCasp3 act,TPT1 inhibitor,proCasp7 act trip,procasp3 conf,others
CCN1C(=O)C2(C(C#N)=C(N)Oc3cc(C)oc(=O)c32)c2ccccc21 (stereo not drawn),7,3,0,7,0,x,x,
CCCc1cc(=O)oc2cc(OC(=O)CN3C(=O)NC4(CCCC4)C3=O)ccc12,2,15,-7,26*,0,-22,-13,
Cc1c(C(=O)N/N=C/c2ccc(N(C)C)cc2)[nH]c2ccc(Cl)cc12,1,35*,-1,8,14,x,x,PC3 dual counter=-31;Procasp7 act=-28
CC(OC(=O)c1cc(=O)[nH]c2ccccc12)C(=O)c1ccccc1 (stereo not drawn),x,13,6,22*,-5,2,7,
Fc1ccc(CSc2nnc(-c3ccccn3)o2)cc1,-3,x,x,x,x,x,x,
CCOc1ccc2oc(C(=O)N3CCN(c4ccccn4)CC3)c(C)c2c1,1,x,x,x,x,x,x,
O=C(NNC(=O)C1CC(c2cccnc2)=NO1)Nc1ccccc1F (stereo not drawn),2,26*,3,-3,-1,x,x,PC3 dual counter=1;Procasp7 act=3
Cc1cccc(/C=C/C(=O)c2cc(Br)ccc(=O)c2O)c1,0,-14,1,-22,21,x,x,
Brc1ccc(-c2nn3c(-c4ccco4)nnc3s2)o1,-5,-4,0,23*,0,-17,-12,
NS(=O)(=O)c1ccc(NC(=O)c2ccc(CNS(=O)(=O)c3cc(C(F)(F)F)ccc3Cl)cc2)cc1,3,0,-1,-4,3,x,x,
CCCCCCc1cc2cc(S(=O)(=O)c3ccc(C)cc3)c(=O)oc2cc1O,2,31*,2,86*,16,x,x,PC3 dual counter=-29;Procasp7 act=-35
O=C(Nc1cccc(-n2cnnn2)c1)c1cccs1,7,2,4,-4,-2,x,x,
Cc1ccc(Cn2c(N)c(S(=O)(=O)c3cccs3)c3nc4ccccc4nc32)cc1,9,7,1,7,0,x,x,
